MIC and Ratio data for three compounds are collected here from ChEMBL document CHEMBL2429740, “The synthesis and SAR study of phenylalanine-derived (Z)-5-arylmethylidene rhodanines as anti-methicillin-resistant Staphylococcus aureus (MRSA) compounds” (2013).

In brackets after ≈: the same amount, converted by molar mass.

Type in all cases: functional
Assay [1] has as its system Staphylococcus aureus. The assay can be described thus: Antibacterial activity against methicillin-resistant Staphylococcus aureus ATCC 700787 by microdilution technique.
Assay [2] deals with Staphylococcus aureus. The assay can be described thus: Ratio of MIC for methicillin-resistant Staphylococcus aureus ATCC 700698 in absence of 10% FBS to MIC for methicillin-resistant Staphylococcus aureus ATCC 700698 in presence of 10% FBS. An outline of the steps:
(§1)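 MIC determined by the same turbidity-based microdilution method, once in standard medium and once in medium with 10% fetal serum added, to probe serum protein binding. The ratio is the MIC without serum over the MIC with serum, for each strain.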

The test system of assay [3] is Staphylococcus aureus. Kind of assay: Ratio of MIC for methicillin-resistant Staphylococcus aureus ATCC 700787 in absence of 10% FBS to MIC for methicillin-resistant Staphylococcus aureus ATCC 700787 in presence of 10% FBS. An outline of the steps:
as §1

Assay [4] has as its system Staphylococcus aureus. The assay can be described thus: Ratio of MIC for methicillin-resistant Staphylococcus aureus ATCC 34404 in absence of 10% FBS to MIC for methicillin-resistant Staphylococcus aureus ATCC 34404 in presence of 10% FBS. An outline of the steps: as §1
The test system of assay [5] is Staphylococcus aureus. The assay can be described thus: Ratio of MIC for methicillin-resistant Staphylococcus aureus ATCC BAA-39 in absence of 10% FBS to MIC for methicillin-resistant Staphylococcus aureus ATCC BAA-39 in presence of 10% FBS. The method in brief: as §1
The test system of assay [6] is Staphylococcus aureus. The assay can be described thus: Antibacterial activity against methicillin-resistant Staphylococcus aureus ATCC BAA-39 by microdilution technique.
Assay [7] relates to Staphylococcus aureus. Kind of assay: Antibacterial activity against methicillin-resistant Staphylococcus aureus CA ATCC BAA-1680 by microdilution technique.
Assay [8] concerns Staphylococcus aureus. The assay can be described thus: Ratio of MIC for methicillin-resistant Staphylococcus aureus ST239 HS770 in absence of 10% FBS to MIC for methicillin-resistant Staphylococcus aureus ST239 HS770 in presence of 10% FBS. The method in brief:
as §1

Assay [9] has as its system Staphylococcus aureus. The assay can be described thus: Antibacterial activity against methicillin-resistant Staphylococcus aureus ATCC 700698 by microdilution technique.
Assay [10] relates to Staphylococcus aureus. The assay can be described thus: Antibacterial activity against methicillin-resistant Staphylococcus aureus ATCC 34404 by microdilution technique.
For assay [11], the system named is Staphylococcus aureus. The assay can be described thus: Ratio of MIC for methicillin-resistant Staphylococcus aureus CA ATCC BAA-1680 in absence of 10% FBS to MIC for methicillin-resistant Staphylococcus aureus CA ATCC BAA-1680 in presence of 10% FBS. The method in brief: as §1
For assay [12], the system named is Staphylococcus aureus. Kind of assay: Antibacterial activity against methicillin-resistant Staphylococcus aureus ST239 HS770 by microdilution technique.

As to `O=C(O)[C@H](Cc1ccccc1)N1C(=O)/C(=C/c2cccc(Oc3ccc(Cl)c(Cl)c3)c2)SC1=S`, the minimum inhibitory concentration (MIC) against Staphylococcus aureus [1] was determined as 3.9 µg/mL (≈ 7.35 µM); in the assay on Staphylococcus aureus [6], 1.95 µg/mL (≈ 3.68 µM); against Staphylococcus aureus [7], 1.95 µg/mL (≈ 3.68 µM); in the assay with Staphylococcus aureus [9], 1.95 µg/mL (≈ 3.68 µM); in the assay on Staphylococcus aureus [10], 0.98 µg/mL (≈ 1.85 µM). The Ratio in the assay on Staphylococcus aureus [2], in the assay on Staphylococcus aureus [3], with Staphylococcus aureus [4], with Staphylococcus aureus [5], in the assay with Staphylococcus aureus [8] and in the assay with Staphylococcus aureus [11] was 2 throughout.

Regarding `O=C(O)[C@H](Cc1ccccc1)N1C(=O)/C(=C/c2cccc(-c3ccccc3)c2)SC1=S`, the MIC against Staphylococcus aureus [1] was determined as 1.95 µg/mL (≈ 4.38 µM); in the assay on Staphylococcus aureus [6], 0.98 µg/mL (≈ 2.2 µM); with Staphylococcus aureus [7], 1.95 µg/mL (≈ 4.38 µM); against Staphylococcus aureus [9], 1.95 µg/mL (≈ 4.38 µM); against Staphylococcus aureus [12] it was 1.95 µg/mL (≈ 4.38 µM); with Staphylococcus aureus [10], 0.98 µg/mL (≈ 2.2 µM). The Ratio with Staphylococcus aureus [2], in the assay on Staphylococcus aureus [3], with Staphylococcus aureus [4], with Staphylococcus aureus [5], with Staphylococcus aureus [8] and in the assay with Staphylococcus aureus [11] was 2 in each case.

For the compound `O=C(O)[C@@H](Cc1ccccc1)N1C(=O)/C(=C/c2cccc(Oc3cccc(Cl)c3)c2)SC1=S`, the minimal inhibitory concentration (MIC) in the assay on Staphylococcus aureus [1] worked out at 3.9 µg/mL (≈ 7.86 µM); against Staphylococcus aureus [6] it was 1.95 µg/mL (≈ 3.93 µM); against Staphylococcus aureus [7], 1.95 µg/mL (≈ 3.93 µM); in the assay with Staphylococcus aureus [9], 3.9 µg/mL (≈ 7.86 µM); with Staphylococcus aureus [12], 1.95 µg/mL (≈ 3.93 µM); against Staphylococcus aureus [10], 0.98 µg/mL (≈ 1.98 µM). Moreover, the Ratio in the assay with Staphylococcus aureus [2], with Staphylococcus aureus [3], in the assay with Staphylococcus aureus [4], with Staphylococcus aureus [5], in the assay with Staphylococcus aureus [8] and with Staphylococcus aureus [11] was 2 each time.
